Screens (PubChem BioAssay)
Platelet DG rel = platelet dense granule release activity | human platelet-rich plasma, SFLLRN dense granule ATP release, luminescence | inhibition, %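 (compounds screened at 7.5 µM in platelet-rich plasma)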 | 0.22% of 300,000 active;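 active = mean replicate score, as percent of positive control, at or above 50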
Rce1 inhib = inhibitors of yeast Ras-converting enzyme. calls only. Q03530. 0.27% of 290,000 active. yeast membranes, quenched prenylated peptide cleavage fluorescence. AID 2563;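 active = fall in fluorescence gain of 50% or more versus controls, with final raw signal at or below 3038400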;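 note: plate controls were neutral control wells for no effect and wells lacking membranes for full effect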
TAAR1 agonist = human TAAR1 agonism. Q96RJ0. CHO RD-HGA16 TAAR1, Fluo-8 calcium fluorescence; vehicle wells 0%, saturating PEA agonist 100%. activation, % at 3 µM. 0.99% of 360,000 active;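 active = activation above the mean activation of all test compounds in the run plus 3 SD, cut at about 38% in these data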
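System: CHO-derived RD-HGA16 cells with stable Gα16 and human TAAR1 / Times: 17-24 h plating, Fluo-8 75 min 37 °C, 30 min RT / Technique: calcium-sensitive Fluo-8 signal, excitation 470-495, emission 515-575 nm / Measure: % activation relative to PEA EC100 response / Benchmarks: DMSO and PEA EC100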
VLA-4 inh = inhibition in a human VLA-4 binding assay | inhibition, % (about 7 µM as worked out from the volumes in the protocol) | P13612 | VLA-4 expressing cells, ligand binding flow cytometry | 0.2% of 330,000 active; in the data active = inhibition above about 50%
Target sequence (P13612 whole entry, looked up): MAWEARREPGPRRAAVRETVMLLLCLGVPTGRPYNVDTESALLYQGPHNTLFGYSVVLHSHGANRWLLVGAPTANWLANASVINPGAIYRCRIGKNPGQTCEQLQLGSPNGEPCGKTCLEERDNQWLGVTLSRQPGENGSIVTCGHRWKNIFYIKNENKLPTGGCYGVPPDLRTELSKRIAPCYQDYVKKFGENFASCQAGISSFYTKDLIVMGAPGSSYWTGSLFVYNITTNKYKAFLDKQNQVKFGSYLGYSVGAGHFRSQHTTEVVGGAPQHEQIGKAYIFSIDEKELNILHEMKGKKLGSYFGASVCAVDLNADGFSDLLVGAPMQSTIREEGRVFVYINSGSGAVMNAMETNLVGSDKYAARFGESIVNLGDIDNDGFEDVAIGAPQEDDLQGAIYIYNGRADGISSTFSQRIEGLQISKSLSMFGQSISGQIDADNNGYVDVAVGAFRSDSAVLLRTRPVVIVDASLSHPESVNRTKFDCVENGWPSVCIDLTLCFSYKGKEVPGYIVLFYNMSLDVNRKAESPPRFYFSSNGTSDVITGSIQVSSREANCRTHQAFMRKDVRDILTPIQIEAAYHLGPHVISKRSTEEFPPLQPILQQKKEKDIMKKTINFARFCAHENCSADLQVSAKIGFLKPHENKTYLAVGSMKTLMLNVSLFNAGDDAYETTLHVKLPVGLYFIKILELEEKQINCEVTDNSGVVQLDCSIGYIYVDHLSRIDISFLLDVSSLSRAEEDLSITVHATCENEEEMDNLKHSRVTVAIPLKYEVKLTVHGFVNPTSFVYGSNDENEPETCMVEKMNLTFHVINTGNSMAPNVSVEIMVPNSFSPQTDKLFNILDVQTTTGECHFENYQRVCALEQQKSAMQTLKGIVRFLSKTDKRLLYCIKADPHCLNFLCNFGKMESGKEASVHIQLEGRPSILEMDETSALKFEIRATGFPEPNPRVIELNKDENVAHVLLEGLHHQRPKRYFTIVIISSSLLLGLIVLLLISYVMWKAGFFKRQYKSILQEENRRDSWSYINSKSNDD
TAAR1 antagonist = antagonists of human TAAR1 | Q96RJ0 | CHO RD-HGA16 TAAR1, Fluo-8 calcium fluorescence, antagonist | inhibition, % at 3 µM | 1.5% of 360,000 active | AID 624466;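 active = inhibition above a per-plate cutoff, the mean inhibition of test compounds on that plate plus 3 SD, cut at about 49% in these data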;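 note: 0% = DMSO plus EC80 beta-PEA response and 100% = DMSO alone without agonist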
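Material: CHO RD-HGA16 cells bearing hTAAR1; compound dosing: one-point dosing, 3 µM nominal final; schedule: dye loading 75 min at 37 °C, then 30 min room temperature; measured by: calcium fluorescence with Fluo-8; control set: vehicle and agonist controls; replication: n of 1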
TAAR1 nonsel count = counter-screen for TAAR1 antagonists: nonselective antagonists | shares compounds with TAAR1 antagonist | counterscreen cell line, calcium fluorescence, antagonist mode | inhibition, % at 3 µM | 77% of 2,400 active | AID 651780; in the data active = inhibition above about 22%;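 note: CHO-Ga16 host cells stimulated with ATP at an EC80 level; 0% = agonist EC80 plus vehicle and 100% = vehicle without agonist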
TAAR1 antag conf = human TAAR1 antagonism, confirmed | 40% of 2,400 active | inhibition, % at 3 µM | TAAR1-expressing cells, fluorescence antagonist read-out | shares compounds with TAAR1 antagonist; in the data active = inhibition above about 49%;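 note: CHO-Ga16 host cells challenged with agonist PEA near its EC80; 0% = agonist at EC80 plus vehicle and 100% = vehicle with no agonist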
Ga16 ag counter = counter-screen for TAAR1 antagonists: nonselective Ga16 agonists; Ga16-expressing cells, calcium fluorescence, agonist counterscreen; AID 651953; shares compounds with TAAR1 antagonist; activation, % at 3 µM; 18% of 2,400 active; in the data active = activation above about 12%;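 note: 0% = vehicle wells and 100% = saturating stimulus response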
TAAR1 ag count = counter-screen for human TAAR1 antagonists: TAAR1 agonists; shares compounds with TAAR1 antagonist; hTAAR1 cell line, fluorescence activation, agonist mode; activation, % at 3 µM; 2% of 2,400 active; AID 651955; in the data active = activation above about 37%;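 note: CHO cells stably expressing TAAR1 with calcium dye readout; 0% = DMSO vehicle and 100% = full agonist response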
* = called active by the depositor; i = inactive; u = inconclusive; x = no result shown; + = active, no number. Only some compounds are listed: those with a hit (about 2.6% of all), similar ones and a draw of the others.

SMILES	Platelet DG rel	Rce1 inhib	TAAR1 agonist	VLA-4 inh	TAAR1 antagonist	TAAR1 nonsel count	TAAR1 antag conf	Ga16 ag counter	TAAR1 ag count
Cn1c(=O)c(=O)n(C)c2cc(N3CCCCC3)c(NS(=O)(=O)c3ccc([N+](=O)[O-])cc3)cc21	9.4	i	1.4	0.3	3.3	x	x	x	x
CCOC(=O)C1(Cc2cccc(F)c2)CCN(C(=O)C2CCC2)CC1	0.7	i	5.8	9.2	104.9*	13.9	-3.1	5.2	6.5
COc1ccccc1N1CCN(C(=O)c2oc3c(c2C)C(=O)CC(C)(C)C3)CC1	6.6	i	13.8	-0.6	74.9*	32.3*	56.2*	11.0	11.0
CC(C)Cn1c(N)c(C(=O)CSc2ccccc2)c(=O)n(C)c1=O	-13.2	i	21.3	2.5	65.9*	49.1*	65.4*	15.6*	14.1
COc1cccc(-c2sc3ccc(OC)cc3c2-c2cc(F)cc(OC)c2)c1	x	x	18.7	-11.2	-1.0	x	x	x	x
Cc1ccc(S(=O)(=O)N2CCN(C3CCC(c4ccccc4)CC3)CC2)cc1 (stereo not drawn)	1.2	i	x	4.9	x	x	x	x	x
COc1ccc(NC(=O)Cc2ccc(Cl)c(Cl)c2)cn1	1.0	i	0.7	7.6	12.1	x	x	x	x
O=C(c1ccccc1)c1ccc2nc(-c3ccc(NC(=O)c4ccccc4F)cc3)[nH]c2c1	u	i	20.6	-3.6	59.2*	28.6*	59.1*	8.9	6.8
CCOC(=O)c1ccc(Nc2cc(C)nc(-c3ccccc3O)n2)cc1	-6.8	i	1.5	22.9	52.9*	25.6*	40.1	6.3	5.0
Cc1ccc2nc(-c3cccc(SC4CCCCC4)c3)c(NCc3ccccc3)n2c1	x	x	8.1	7.5	84.2*	37.0*	60.6*	4.2	8.0
CC1CCCC(C)N1C(=O)COC(=O)CSc1ccc([N+](=O)[O-])cc1 (stereo not drawn)	x	x	0.9	x	-8.0	x	x	x	x
CCc1c(-c2ccc(Br)cc2)ncn1CCc1ccccc1OC	x	x	23.7	x	11.6	x	x	x	x
CCN(C[C@H]1N[C@@](Cc2ccccc2)(C(=O)OC)[C@H]2C(=O)N(C)C(=O)[C@@H]12)S(=O)(=O)c1ccc(OC(F)(F)F)cc1	x	x	12.3	-22.4	63.8*	26.0*	42.0	7.2	3.6
O=C(c1ccc(N2CCN(C(=O)c3cccc(F)c3)CC2)cc1)c1cccc(F)c1	-11.0	i	4.0	31.7	53.1*	23.7*	34.4	8.8	11.2
COc1ccc2c(c1)c(CCN1C(=O)c3ccccc3C1=O)cn2C(=O)c1ccco1	-1.3	i	5.2	7.5	56.8*	11.8	31.7	2.2	4.0
OC[C@H]1O[C@@H](c2nc3ccc(-c4nc(-c5ccc(Br)cc5)no4)cc3[nH]2)C[C@@H]1O	x	x	13.7	x	32.7	x	x	x	x
Cc1ccc(C)c(N2CCN(C(=O)c3ccc(CSc4nc5ccncc5[nH]4)cc3)CC2)c1	0.9	i	6.9	-11.2	50.1*	36.4*	35.9	12.2*	21.7
COc1ccc(C(=O)N/N=C/c2sc3ccccc3c2O)cc1	-15.9	i	x	-32.6	x	x	x	x	x
COCCCNC(=O)Cn1c(=O)oc2cc(S(=O)(=O)N3CC(C)CC(C)C3)ccc21 (stereo not drawn)	1.7	i	-1.4	17.1	-12.0	x	x	x	x
O=C(Nc1ccc2c(c1)OCO2)C(=O)c1c[nH]c2ccccc12	35.5	i	14.7	-5.9	2.5	x	x	x	x
CCCCN(C=O)c1c(CC)nc2ccc(C(=O)NCc3ccc4c(c3)OCO4)cn12	x	x	0.1	x	-4.7	x	x	x	x
CC(=O)N1CCCC(C)(C(=O)Nc2cccc(OC(C)C)c2)C1 (stereo not drawn)	x	x	1.6	x	-5.1	x	x	x	x
O=C(CSc1ccc(Cl)cc1)Nc1cccc(-c2nnc(-c3ccco3)o2)c1	-28.1	i	6.2	-17.9	13.0	x	x	x	x
O=c1n(Cc2ccc(Cl)cc2)c2sc3c(c2c2ncnn12)CCCC3	-28.2	i	7.2	-8.7	66.3*	19.7	35.5	8.8	16.2
O=C(OCc1ccc(F)cc1)c1ccc2c(c1)-c1ccccc1C2=O	-2.4	i	7.1	9.3	32.6	x	x	x	x
SMILES	Platelet DG rel	Rce1 inhib	TAAR1 agonist	VLA-4 inh	TAAR1 antagonist	TAAR1 nonsel count	TAAR1 antag conf	Ga16 ag counter	TAAR1 ag count
O=C(C1=C[C@H](c2coc3ccccc3c2=O)C[C@H](OCc2ccc(CO)cc2)O1)N1CCN(Cc2ccc3c(c2)OCO3)CC1	1.8	i	5.7	-8.3	49.5*	20.8	16.8	4.1	0.9
O=C(CSc1ccccc1F)NC(=O)NC1CCCC1	x	x	-2.4	x	-6.3	x	x	x	x
CN1C(=O)C(C)(C)c2cc(S(=O)(=O)N(C)Cc3ccccc3)ccc21	-1.6	i	4.7	-3.8	11.0	x	x	x	x
COc1ccc(C(=O)COC(=O)C(CCCCN2C(=O)C3C4C=CC(C4)C3C2=O)N2C(=O)C3C4C=CC(C4)C3C2=O)cc1 (stereo not drawn)	2.1	i	21.2	11.3	58.8*	33.0*	50.6*	9.4	9.1
COC(=O)[C@]12CCCCC=C1N(CCC1=CCCCC1)C(=O)[C@H](CC(=O)N1CCOCC1)C2	x	x	3.5	x	7.1	x	x	x	x
COc1ccccc1N1CCN(C(=O)c2cccc(C(=O)N3CCN(c4ccccc4OC)CC3)c2)CC1	6.4	x	17.2	14.9	54.5*	27.3*	48.8*	8.7	9.6
COc1cc(C)c(C(=O)Oc2cc(C)c(C(=O)O)c(O)c2C)c(O)c1C	1.1	i	-3.0	18.2	80.2*	47.6*	53.1*	-0.1	-3.0
COCCNC(=O)c1cc(-c2ccc(-c3ccccc3)cc2)nc2ccccc12	4.7	i	4.1	4.8	55.1*	25.0*	35.5	6.5	0.7
COc1ccc(CN(C)CC(=O)Nc2cccc(S(=O)(=O)N3CCCC3)c2)cc1F	x	x	16.2	11.3	63.8*	8.1	5.6	-0.2	-2.1
O=C(CCC(=O)N1CCOCC1)NCCc1ccc(F)cc1	x	x	x	3.6	x	-5.5	x	0.7	x
O=C(Nc1cc(=O)c2ccccc2o1)N1CCOCC1	10.0	i	16.6	21.3	63.9*	16.8	26.2	6.8	5.4
COc1ccc(C2=NOC(C(=O)N3CCN(c4ccccc4OC)CC3)C2)cc1 (stereo not drawn)	7.3	i	9.9	1.4	50.9*	21.1	23.1	7.9	8.3
COc1ccc(-c2cc(NC(=O)Cc3c[nH]c4ccccc34)ccc2Nc2cccnc2)cc1F	x	x	20.0	x	89.6*	39.3*	65.3*	10.2	12.3
